In ChEMBL document CHEMBL3525985, “Regiospecificity and stereospecificity of human UDP-glucuronosyltransferases in the glucuronidation of estriol, 16-epiestriol, 17-epiestriol, and 13-epiestradiol” (Drug Metab Dispos, 2013):
One block for each compound: values may come before it.

Assays:
Type in all cases: ADME
Settings in all cases: recombinant enzyme
[1] = molecular target: T1, UDP-glucuronosyltransferase 2B15 (Homo sapiens, UniProt P54855); assay: Drug metabolism assessed as recombinant human C-terminal […]-mediated 17-epiestriol-3-glucuronide formation at 200 uM after 15 to 60 mins by HPLC analysis in presence of UDPGA
T1 sequence (P54855 whole entry): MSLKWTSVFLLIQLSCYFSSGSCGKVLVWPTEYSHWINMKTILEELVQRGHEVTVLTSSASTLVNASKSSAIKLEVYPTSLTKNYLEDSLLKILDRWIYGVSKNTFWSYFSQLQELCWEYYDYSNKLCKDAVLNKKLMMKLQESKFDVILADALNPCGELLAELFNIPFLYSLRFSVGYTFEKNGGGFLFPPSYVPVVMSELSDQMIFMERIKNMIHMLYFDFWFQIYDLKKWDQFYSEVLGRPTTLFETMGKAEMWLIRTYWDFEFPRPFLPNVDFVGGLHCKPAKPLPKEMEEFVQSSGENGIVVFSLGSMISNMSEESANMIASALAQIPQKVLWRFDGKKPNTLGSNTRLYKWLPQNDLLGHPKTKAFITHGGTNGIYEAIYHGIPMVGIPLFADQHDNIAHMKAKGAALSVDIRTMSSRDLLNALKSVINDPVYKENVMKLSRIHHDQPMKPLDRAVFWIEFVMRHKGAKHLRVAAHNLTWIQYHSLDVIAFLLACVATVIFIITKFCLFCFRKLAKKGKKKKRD

[2] = molecular target: T2, UDP-glucuronosyltransferase 2B7 (Homo sapiens, UniProt P16662); assay: Drug metabolism assessed as recombinant human C-terminal His-tagged UGT2B7-mediated 13-epiestradiol-17-glucuronide formation at 200 uM after 15 to 60 mins by HPLC analysis in presence of UDPGA
T2 sequence (P16662 whole entry): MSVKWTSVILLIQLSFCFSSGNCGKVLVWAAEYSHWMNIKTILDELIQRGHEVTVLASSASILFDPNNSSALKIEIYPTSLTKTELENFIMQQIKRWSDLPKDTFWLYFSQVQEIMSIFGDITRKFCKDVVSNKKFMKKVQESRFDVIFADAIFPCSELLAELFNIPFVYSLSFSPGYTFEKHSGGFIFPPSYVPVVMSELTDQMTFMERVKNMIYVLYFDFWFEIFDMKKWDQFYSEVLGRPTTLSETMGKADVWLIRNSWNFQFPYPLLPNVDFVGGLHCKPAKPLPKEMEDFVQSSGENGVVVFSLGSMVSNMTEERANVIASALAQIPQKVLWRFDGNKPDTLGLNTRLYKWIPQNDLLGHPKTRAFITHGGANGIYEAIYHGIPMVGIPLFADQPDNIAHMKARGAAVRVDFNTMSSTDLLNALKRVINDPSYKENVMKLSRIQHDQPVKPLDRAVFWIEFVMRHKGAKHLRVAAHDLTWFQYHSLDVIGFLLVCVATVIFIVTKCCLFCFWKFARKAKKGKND
How it was run: (§1)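 Screening at a single substrate concentration of 200 μM, in triplicate. The reaction used 5 or 50 µg of UGT-enriched insect cell membranes in 50 mM phosphate pH 7.4 with 10 mM MgCl₂ and 5 mM UDPGA, 10% final DMSO. Incubation was 15–60 min at 37°C. Perchloric acid stopped the reaction and supernatants were analysed by HPLC. Controls lacked UDPGA. Rates were normalized to relative UGT expression level.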

[3] = molecular target: T3, UDP-glucuronosyltransferase 1A10 (Homo sapiens, UniProt Q9HAW8); assay: Drug metabolism assessed as human UGT1A10-mediated 13-epiestradiol-3-glucuronide formation at 200 uM after 15 to 60 mins by HPLC analysis in presence of UDPGA; how it was run: as §1
T3 sequence (Q9HAW8 whole entry): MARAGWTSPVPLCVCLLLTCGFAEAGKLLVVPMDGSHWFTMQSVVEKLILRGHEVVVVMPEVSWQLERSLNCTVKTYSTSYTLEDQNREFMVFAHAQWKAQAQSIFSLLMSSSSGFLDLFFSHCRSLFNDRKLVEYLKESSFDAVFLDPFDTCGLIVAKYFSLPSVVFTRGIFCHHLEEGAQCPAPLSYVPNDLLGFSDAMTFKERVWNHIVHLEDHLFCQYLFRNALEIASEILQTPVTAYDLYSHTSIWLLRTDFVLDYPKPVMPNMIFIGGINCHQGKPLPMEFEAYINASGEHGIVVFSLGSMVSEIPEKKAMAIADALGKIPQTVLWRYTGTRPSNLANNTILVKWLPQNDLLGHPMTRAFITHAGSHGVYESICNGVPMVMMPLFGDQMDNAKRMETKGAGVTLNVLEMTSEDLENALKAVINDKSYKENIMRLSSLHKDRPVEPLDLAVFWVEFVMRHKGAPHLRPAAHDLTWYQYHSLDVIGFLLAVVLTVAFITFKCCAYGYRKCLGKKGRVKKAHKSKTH

[4] = molecular target: T2, UDP-glucuronosyltransferase 2B7; assay: Drug metabolism assessed as recombinant human C-terminal His-tagged UGT2B7-mediated 16-epiestriol-16-glucuronide formation after 15 to 60 mins by Michaelis-Menten equation analysis in presence of UDPGA
How it was run: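 For kinetics, the aglycone ranged from 0.2 to 300 μM in DMSO (10% final) with 5 mM UDPGA, 10 mM MgCl₂ and 50 mM phosphate pH 7.4. Enzyme was UGT-enriched insect cell membranes. Incubation was 15–60 min at 37°C, in triplicate, keeping substrate consumption ≤10%. Products were measured by HPLC and fitted to Michaelis-Menten. Rates were normalized to expression level.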

[5] = molecular target: T4, UDP-glucuronosyltransferase 1A4 (Homo sapiens, UniProt P22310); assay: Drug metabolism assessed as recombinant human C-terminal His-tagged UGT1A4-mediated estradiol-17-glucuronide formation at 200 uM after 15 to 60 mins by HPLC analysis in presence of UDPGA; how it was run: as §1
T4 sequence (P22310 whole entry): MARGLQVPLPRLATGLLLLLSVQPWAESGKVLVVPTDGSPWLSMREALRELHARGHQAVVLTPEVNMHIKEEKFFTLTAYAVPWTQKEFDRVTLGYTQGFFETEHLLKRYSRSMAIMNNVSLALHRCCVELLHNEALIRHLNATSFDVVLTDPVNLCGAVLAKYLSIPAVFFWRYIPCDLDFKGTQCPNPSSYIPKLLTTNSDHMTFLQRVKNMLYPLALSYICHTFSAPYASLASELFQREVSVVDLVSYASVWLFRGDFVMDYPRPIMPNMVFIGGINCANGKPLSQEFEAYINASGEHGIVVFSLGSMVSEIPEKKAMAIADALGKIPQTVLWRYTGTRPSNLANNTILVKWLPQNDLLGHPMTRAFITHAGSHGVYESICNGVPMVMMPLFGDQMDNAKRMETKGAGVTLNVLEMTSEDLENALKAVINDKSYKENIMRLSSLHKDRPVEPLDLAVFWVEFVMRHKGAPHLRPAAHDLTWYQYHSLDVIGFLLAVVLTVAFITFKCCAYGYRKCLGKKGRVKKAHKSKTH

Drug metabolism [1]: metabolite_detected
SMILES: C[C@]12CC[C@@H]3c4ccc(O)cc4CC[C@H]3[C@@H]1C[C@@H](O)[C@H]2O

Drug metabolism [2]: metabolite_detected | Drug metabolism [3]: metabolite_detected
SMILES: C[C@@]12CC[C@@H]3c4ccc(O)cc4CC[C@H]3[C@@H]1CC[C@@H]2O

Drug metabolism [4]: 2700 pmol/min/mg
SMILES: C[C@]12CC[C@@H]3c4ccc(O)cc4CC[C@H]3[C@@H]1C[C@H](O)[C@@H]2O [EPIESTRIOL]

Drug metabolism [5]: metabolite_detected
SMILES: C[C@]12CC[C@@H]3c4ccc(O)cc4CC[C@H]3[C@@H]1CC[C@@H]2O [ESTRADIOL]
